# Reference: ChEMBL document CHEMBL2429772, “Selective arylsulfonamide inhibitors of ADAM-17: hit optimization and activity in ovarian cancer cell models” (J Med Chem, 2013)
# Experiments:
# [1] = molecular target: T1, Disintegrin and metalloproteinase domain-containing protein 17 (Homo sapiens, UniProt P78536); test: Inhibition of ADAM-17 in human A2774 cells assessed as inhibition of pervanadate-induced sALCAM release incubated for 30 mins prior to pervanadate induction measured after 90 mins by ELISA; type: cell-based
# [2] = molecular target: T1, Disintegrin and metalloproteinase domain-containing protein 17; test: Inhibition of ADAM-17 in human A2774 cells assessed as inhibition of EGF-induced sALCAM release incubated for 30 mins prior to EGF induction measured after 18 hrs by ELISA; type: cell-based
# [3] = molecular target: T1, Disintegrin and metalloproteinase domain-containing protein 17; test: Inhibition of ADAM-17 in human A2780 cells assessed as inhibition of pervanadate-induced sALCAM release incubated for 30 mins prior to pervanadate induction measured after 90 mins by ELISA; type: cell-based
# [4] = molecular target: T1, Disintegrin and metalloproteinase domain-containing protein 17; test: Inhibition of recombinant human ADAM-17 using Mca-Lys-Pro-Leu-Gly-Leu-Dap(Dnp)-Ala-Arg-NH2 as substrate incubated for 30 mins measured every 15 secs for 20 mins by fluorimetric assay
# Outline: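 Enzyme at 5 nM final was preincubated with inhibitor for 30 min at 37 °C in Tris 25 mM pH 9, ZnCl2 25 µM, 0.005% Brij-35. Substrate was at 2 µM final. Fluorescence increase (ex 325/em 400 nm) gave initial rates, in duplicate. IC50 was derived from vi/vo = 1/(1+[I]/IC50).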
# [5] = molecular target: T2, Disintegrin and metalloproteinase domain-containing protein 10 (Homo sapiens, UniProt O14672); test: Inhibition of recombinant human ADAM-10 using Mca-Lys-Pro-Leu-Gly-Leu-Dap(Dnp)-Ala-Arg-NH2 as substrate incubated for 1 hr measured every 15 secs for 20 mins by fluorimetric assay
# T2 sequence (O14672 whole entry): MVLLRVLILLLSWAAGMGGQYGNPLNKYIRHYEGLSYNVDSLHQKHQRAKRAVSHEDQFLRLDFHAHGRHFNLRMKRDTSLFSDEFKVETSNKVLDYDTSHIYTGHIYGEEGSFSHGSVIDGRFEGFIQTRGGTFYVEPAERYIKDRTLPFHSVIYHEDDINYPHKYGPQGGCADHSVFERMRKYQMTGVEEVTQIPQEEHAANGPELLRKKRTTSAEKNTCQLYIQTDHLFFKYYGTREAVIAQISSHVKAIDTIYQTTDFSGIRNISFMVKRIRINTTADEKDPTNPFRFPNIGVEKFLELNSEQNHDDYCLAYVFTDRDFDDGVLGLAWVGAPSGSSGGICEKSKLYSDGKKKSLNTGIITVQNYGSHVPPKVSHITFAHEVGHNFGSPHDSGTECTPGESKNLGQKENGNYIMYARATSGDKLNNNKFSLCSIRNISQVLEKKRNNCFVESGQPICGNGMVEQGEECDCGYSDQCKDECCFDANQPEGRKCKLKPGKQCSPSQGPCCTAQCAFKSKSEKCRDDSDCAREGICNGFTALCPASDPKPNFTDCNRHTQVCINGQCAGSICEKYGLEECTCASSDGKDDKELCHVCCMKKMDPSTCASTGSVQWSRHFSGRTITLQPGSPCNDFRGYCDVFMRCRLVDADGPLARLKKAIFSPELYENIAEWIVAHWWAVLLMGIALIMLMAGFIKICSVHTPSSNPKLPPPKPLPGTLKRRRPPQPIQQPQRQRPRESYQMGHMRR
# Outline: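 Enzyme at 20 nM final was preincubated with inhibitor for 1 h at 37 °C in pH 9 buffer (Tris 25 mM, ZnCl2 25 µM, 0.005% Brij-35). Substrate was at 10 µM final. Fluorescence (ex 325/em 400 nm) was followed for initial velocity, in duplicate. IC50 was calculated with vi/vo = 1/(1+[I]/IC50).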
# [6] = molecular target: 72 kDa type IV collagenase (Homo sapiens, UniProt P08253); test: Inhibition of recombinant human MMP-2 using Mca-Lys-Pro-Leu-Gly-Leu-Dap(Dnp)-Ala-Arg-NH2 as substrate incubated for 4 hrs measured every 15 secs for 20 mins by fluorimetric assay
# Outline: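 Pro-MMP-2 was activated with 2 mM APMA for 1 h at 37 °C and used at 0.56 nM final. It was preincubated with inhibitor for 4 h at 25 °C in Tris 50 mM pH 7.5 buffer containing NaCl, CaCl2, Brij-35 and 1% DMSO. Substrate was at 2 µM final, ex 325/em 400 nm, run in duplicate. IC50 was taken from initial-velocity ratios, vi/vo = 1/(1+[I]/IC50).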
# [7] = Cytotoxicity against human A2774 cells assessed as cell viability at 0.01 to 10 uM after 24 to 72 hrs by MTT assay; type: cell-based; conditions: a2774, 10 µM
# [8] = molecular target: T1, Disintegrin and metalloproteinase domain-containing protein 17; test: Inhibition of ADAM-17 in human SKOV3 cells transfected with luciferase gene assessed as inhibition of EGF-induced sALCAM release incubated for 30 mins prior to EGF induction measured after 18 hrs by ELISA; type: cell-based, SK-OV-3
# [9] = molecular target: T3, Interstitial collagenase (Homo sapiens, UniProt P03956); test: Inhibition of recombinant human MMP-1 using Mca-Lys-Pro-Leu-Gly-Leu-Dap(Dnp)-Ala-Arg-NH2 as substrate incubated for 4 hrs measured every 15 secs for 20 mins by fluorimetric assay
# T3 sequence (P03956 whole entry): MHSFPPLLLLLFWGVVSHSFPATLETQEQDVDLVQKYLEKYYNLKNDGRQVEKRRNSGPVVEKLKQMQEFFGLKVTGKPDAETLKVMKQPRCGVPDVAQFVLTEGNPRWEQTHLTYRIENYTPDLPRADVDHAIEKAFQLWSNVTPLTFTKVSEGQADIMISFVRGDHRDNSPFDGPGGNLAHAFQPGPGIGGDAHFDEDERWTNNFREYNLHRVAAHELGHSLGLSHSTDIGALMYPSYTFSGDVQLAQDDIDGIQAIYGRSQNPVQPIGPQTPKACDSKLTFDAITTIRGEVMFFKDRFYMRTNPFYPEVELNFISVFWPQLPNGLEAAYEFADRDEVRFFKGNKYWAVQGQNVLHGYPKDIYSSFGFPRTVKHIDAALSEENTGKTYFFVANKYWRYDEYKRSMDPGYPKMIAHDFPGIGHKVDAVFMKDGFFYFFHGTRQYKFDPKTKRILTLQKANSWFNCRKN
# Outline: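 Pro-MMP-1 was activated with 2 mM APMA for 2 h at 37 °C. Enzyme (2.0 nM final) was incubated with inhibitor in Tris 50 mM pH 7.5, NaCl 150 mM, CaCl2 10 mM, 0.05% Brij-35, 1% DMSO for 4 h at 25 °C. Substrate was added at 2 µM final. Fluorescence (ex 325/em 400 nm) was read for initial rates, in duplicate. IC50 came from vi/vo = 1/(1+[I]/IC50).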
# [10] = molecular target: Matrix metalloproteinase-14 (Homo sapiens, UniProt P50281); test: Inhibition of recombinant human MMP-14 catalytic domain using Mca-Lys-Pro-Leu-Gly-Leu-Dap(Dnp)-Ala-Arg-NH2 as substrate incubated for 4 hrs measured every 15 secs for 20 mins by fluorimetric assay
# Outline: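 MMP-14 catalytic domain was used at 1.0 nM final with no activation step. It was incubated with inhibitor for 4 h at 25 °C in Tris 50 mM pH 7.5 buffer with NaCl 150 mM, CaCl2 10 mM, 0.05% Brij-35 and 1% DMSO. Substrate was at 2 µM final, ex 325/em 400 nm, duplicate wells. IC50 was fitted by vi/vo = 1/(1+[I]/IC50).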
# [11] = molecular target: Matrix metalloproteinase-9 (Homo sapiens, UniProt P14780); test: Inhibition of recombinant human MMP-9 using Mca-Lys-Pro-Leu-Gly-Leu-Dap(Dnp)-Ala-Arg-NH2 as substrate incubated for 4 hrs measured every 15 secs for 20 mins by fluorimetric assay
# Outline: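 Pro-MMP-9 was activated with 1 mM APMA for 1 h at 37 °C and used at 1.3 nM final. Inhibitor was incubated with enzyme for 4 h at 25 °C in Tris 50 mM pH 7.5, NaCl 150 mM, CaCl2 10 mM, 0.05% Brij-35, 1% DMSO. Substrate was at 2 µM final, ex 325/em 400 nm, in duplicate. IC50 was obtained from vi/vo = 1/(1+[I]/IC50).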
# [12] = molecular target: T1, Disintegrin and metalloproteinase domain-containing protein 17; test: Inhibition of ADAM-17 in human A2780 cells assessed as inhibition of EGF-induced sALCAM release incubated for 30 mins prior to EGF induction measured after 18 hrs by ELISA; type: cell-based
# [13] = test system: SK-OV-3; test: Cytotoxicity against human SKOV3 cells transfected with luciferase gene assessed as cell viability at 0.01 to 10 uM after 24 to 72 hrs by MTT assay; type: cell-based; conditions: sk-ov-3, 10 µM
# [14] = molecular target: T1, Disintegrin and metalloproteinase domain-containing protein 17; test: Inhibition of ADAM-17 in human SKOV3 cells transfected with luciferase gene assessed as inhibition of pervanadate-induced sALCAM release incubated for 30 mins prior to pervanadate induction measured after 90 mins by ELISA; type: cell-based, SK-OV-3
# [15] = test system: A2780; test: Cytotoxicity against human A2780 cells assessed as cell viability at 0.01 to 10 uM after 24 to 72 hrs by MTT assay; type: cell-based; conditions: a2780, 10 µM
# T1 sequence (P78536 whole entry, the tested form may be a part): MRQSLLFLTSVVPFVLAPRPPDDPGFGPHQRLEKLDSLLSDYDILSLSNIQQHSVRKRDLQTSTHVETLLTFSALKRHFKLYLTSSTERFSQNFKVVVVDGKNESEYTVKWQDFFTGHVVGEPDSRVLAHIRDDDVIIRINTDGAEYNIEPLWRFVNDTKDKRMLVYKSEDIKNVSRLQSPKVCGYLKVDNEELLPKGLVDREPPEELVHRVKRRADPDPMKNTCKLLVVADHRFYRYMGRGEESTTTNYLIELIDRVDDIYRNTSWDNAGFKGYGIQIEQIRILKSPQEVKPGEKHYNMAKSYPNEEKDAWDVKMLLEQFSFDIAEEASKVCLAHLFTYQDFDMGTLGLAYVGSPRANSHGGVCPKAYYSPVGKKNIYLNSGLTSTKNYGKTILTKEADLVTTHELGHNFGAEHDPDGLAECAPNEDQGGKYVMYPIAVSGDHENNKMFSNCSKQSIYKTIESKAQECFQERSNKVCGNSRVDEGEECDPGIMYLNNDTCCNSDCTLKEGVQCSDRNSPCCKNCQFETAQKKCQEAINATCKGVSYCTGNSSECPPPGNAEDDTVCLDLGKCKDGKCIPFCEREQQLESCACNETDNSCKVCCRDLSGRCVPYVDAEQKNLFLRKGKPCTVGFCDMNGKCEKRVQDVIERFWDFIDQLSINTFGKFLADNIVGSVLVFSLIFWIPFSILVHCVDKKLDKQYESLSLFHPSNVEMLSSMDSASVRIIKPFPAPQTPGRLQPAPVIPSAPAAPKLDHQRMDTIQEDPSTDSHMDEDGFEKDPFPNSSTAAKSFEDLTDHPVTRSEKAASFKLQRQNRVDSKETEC
# 72 kDa type IV collagenase, sequence (P08253 whole entry): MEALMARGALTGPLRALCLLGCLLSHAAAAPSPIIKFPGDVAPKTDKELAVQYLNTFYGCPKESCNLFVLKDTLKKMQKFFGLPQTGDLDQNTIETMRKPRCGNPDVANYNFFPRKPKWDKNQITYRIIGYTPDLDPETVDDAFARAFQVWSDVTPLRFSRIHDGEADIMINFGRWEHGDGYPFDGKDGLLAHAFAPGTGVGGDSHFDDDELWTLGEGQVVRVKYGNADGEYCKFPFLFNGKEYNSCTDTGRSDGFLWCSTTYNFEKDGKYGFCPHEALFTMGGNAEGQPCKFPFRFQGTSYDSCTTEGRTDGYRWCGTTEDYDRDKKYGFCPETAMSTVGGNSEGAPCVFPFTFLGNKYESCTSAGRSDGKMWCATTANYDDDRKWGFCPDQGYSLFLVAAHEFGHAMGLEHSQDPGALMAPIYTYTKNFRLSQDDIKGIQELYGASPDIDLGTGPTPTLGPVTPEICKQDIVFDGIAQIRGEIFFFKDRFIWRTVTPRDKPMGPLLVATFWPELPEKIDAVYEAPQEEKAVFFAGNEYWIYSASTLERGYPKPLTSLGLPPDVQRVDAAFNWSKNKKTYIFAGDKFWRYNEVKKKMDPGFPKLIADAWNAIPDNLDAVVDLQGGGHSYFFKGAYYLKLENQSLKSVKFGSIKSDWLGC
# Matrix metalloproteinase-9, sequence (P14780 whole entry): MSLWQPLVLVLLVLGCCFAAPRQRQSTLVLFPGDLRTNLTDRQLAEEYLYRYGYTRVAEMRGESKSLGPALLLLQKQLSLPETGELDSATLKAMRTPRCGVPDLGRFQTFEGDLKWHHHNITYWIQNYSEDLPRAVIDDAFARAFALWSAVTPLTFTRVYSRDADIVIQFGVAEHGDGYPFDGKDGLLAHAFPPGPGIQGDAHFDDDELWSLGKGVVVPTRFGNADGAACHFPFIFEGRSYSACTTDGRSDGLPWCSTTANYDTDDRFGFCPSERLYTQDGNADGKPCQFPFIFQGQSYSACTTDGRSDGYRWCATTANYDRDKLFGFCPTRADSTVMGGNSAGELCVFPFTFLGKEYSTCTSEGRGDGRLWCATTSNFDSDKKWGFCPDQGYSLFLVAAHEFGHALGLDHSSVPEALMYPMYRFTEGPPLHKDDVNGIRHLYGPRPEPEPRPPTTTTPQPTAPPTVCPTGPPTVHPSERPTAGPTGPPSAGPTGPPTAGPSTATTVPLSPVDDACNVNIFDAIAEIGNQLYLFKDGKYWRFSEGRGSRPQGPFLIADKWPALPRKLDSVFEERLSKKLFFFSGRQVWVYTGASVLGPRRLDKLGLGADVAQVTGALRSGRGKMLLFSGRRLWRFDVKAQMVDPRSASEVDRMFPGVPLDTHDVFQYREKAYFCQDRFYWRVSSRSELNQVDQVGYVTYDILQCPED
Compound,IC50 [1],IC50 [2],IC50 [3],IC50 [4],IC50 [5],IC50 [6],Activity [7],IC50 [8],IC50 [9],IC50 [10],IC50 [11],IC50 [12],Activity [13],IC50 [14],Activity [15]
O=C(CNS(=O)(=O)c1ccc(OCc2cc(Br)cc(Br)c2)cc1)NO,> 10 µM,> 10 µM,0.84 µM,0.105 µM,39 µM,1.75 µM,Non-toxic,> 10 µM,> 500 µM,113 µM,51 µM,> 10 µM,Non-toxic,5.3 µM,Non-toxic
O=C(NCC[C@@H](NS(=O)(=O)c1ccc(OCc2cc(Br)cc(Br)c2)cc1)C(=O)NO)OCc1ccccc1,1.39 µM,> 10 µM,0.825 µM,0.043 µM,8.2 µM,4.1 µM,Non-toxic,9.52 µM,400 µM,104 µM,11 µM,> 10 µM,Non-toxic,2.1 µM,Non-toxic
